PRMT1 FP inh: blocks human protein arginine methyltransferase 1; hit rate 1.3% among 370,000; inhibition, % at 2.79 µM; AID 652257; Q99873; recombinant PRMT1, activity-based probe fluorescence polarization;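 active = inhibition above about 21% made by adding two undisclosed values, limit read from the data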
TDP2 absorb: TDP2 (human) inhibition, absorbance primary screen; AID 720702; inhibition, % at 12.8 µM; hit rate 0.34% among 370,000; recombinant TDP2, T5PNP hydrolysis, p-nitrophenol absorbance 415 nm; O95551;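 active = inhibition above the mean of all tested compounds plus 3 SD, set per campaign, cut at about 25% in these data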;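 note: 0% = DMSO with enzyme and 100% = buffer with substrate but no TDP2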
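System – recombinant human TDP2 · Amount – 120 nM TDP2 per well · Buffer or medium – Mg2+-containing Tris-HCl buffer, pH 7.5 · Reagent – T5PNP substrate, 5 mM · Dosing – 12.8 µM single point, 1% DMSO · Incubation – 2 h at 37 °C · Measured by – epi absorbance · Read-out basis – percent inhibition · Benchmarks – high control without enzyme, low control DMSO plus TDP2 · Repeats – singlicate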
PAD4 FP inh: PAD4 (human) enzyme inhibition | recombinant PAD4, RCA probe fluorescence polarization | inhibition, % at 6.36 µM | Q9UM07 | hit rate 0.41% among 330,000;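 active = percent inhibition above a cutoff equal to the mean of all tested compounds plus 3 SD, cut at about 15% in these data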;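 note: 0% = PAD4 with RCA probe and DMSO and 100% = probe without PAD4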
E coli Lon inh: inhibitors of E. coli Lon protease. hit rate 0.42% among 360,000. P0A9M0. inhibition, % at 7.94 µM. AID 602123. purified E. coli Lon protease, fluorescence polarization; in the data active = inhibition above about 13%, passing the limit was not always enough;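 note: 0% = enzyme with probe and DMSO and 100% = no enzyme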
Target sequence (P0A9M0 whole entry, looked up): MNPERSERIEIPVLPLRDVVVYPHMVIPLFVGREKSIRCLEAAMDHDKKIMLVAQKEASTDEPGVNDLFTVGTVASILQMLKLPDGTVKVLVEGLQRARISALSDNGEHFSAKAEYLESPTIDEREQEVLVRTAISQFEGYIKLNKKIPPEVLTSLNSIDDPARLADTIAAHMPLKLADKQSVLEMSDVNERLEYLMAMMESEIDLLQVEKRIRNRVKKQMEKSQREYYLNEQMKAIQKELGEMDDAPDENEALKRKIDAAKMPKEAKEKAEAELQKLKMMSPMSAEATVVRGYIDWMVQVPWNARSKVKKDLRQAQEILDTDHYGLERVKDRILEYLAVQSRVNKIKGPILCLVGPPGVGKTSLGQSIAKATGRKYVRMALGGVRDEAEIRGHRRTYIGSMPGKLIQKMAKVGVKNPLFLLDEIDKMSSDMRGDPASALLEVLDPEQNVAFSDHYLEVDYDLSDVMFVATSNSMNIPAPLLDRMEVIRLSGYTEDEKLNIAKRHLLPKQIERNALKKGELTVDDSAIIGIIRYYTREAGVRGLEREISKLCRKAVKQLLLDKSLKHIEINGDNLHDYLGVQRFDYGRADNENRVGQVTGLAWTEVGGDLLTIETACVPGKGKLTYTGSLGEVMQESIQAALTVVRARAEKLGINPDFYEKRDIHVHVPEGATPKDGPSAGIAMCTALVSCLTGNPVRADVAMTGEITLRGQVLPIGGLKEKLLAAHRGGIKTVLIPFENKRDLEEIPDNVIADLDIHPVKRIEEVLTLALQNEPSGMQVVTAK
GSTO1 counter: blocks human GSTO1 in RBBP9 counter-screen; P78417; recombinant GSTO1, activity-based probe fluorescence polarization; inhibition, % at 5.96 µM; hit rate 1.1% among 300,000;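 active = inhibition above the campaign mean inhibition plus 3 SD, cut at about 35% in these data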;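 note: 0% = GSTO1-1 with DMSO and 100% = wells lacking GSTO1-1 enzyme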
PRMT1 inh conf: PRMT1 (human) inhibition, FP confirmation; shares compounds with PRMT1 FP inh; recombinant His-PRMT1, activity-based probe fluorescence polarization; inhibition, % at 2.79 µM; hit rate 42% among 3,300;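 active = mean inhibition across replicates above the hit cutoff derived for the earlier primary screen, cut at about 22% in these data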
Numbers without * were called inactive; / = no result given. This is a sample that favours compounds with a hit; in the whole collection about 2.5% have one here.

SMILES	PRMT1 FP inh	TDP2 absorb	PAD4 FP inh	E coli Lon inh	GSTO1 counter	PRMT1 inh conf
Cc1ccc(-c2cc(C(=O)Nc3cccc(S(=O)(=O)N(C)C)c3)c3ccccc3n2)o1	50*	-4	-6	-11	-1	56*
CS(=O)(=O)/C(C#N)=C/c1cccn1S(=O)(=O)c1cccc2ccccc12	0	13	/	5	/	/
COc1ccccc1C(CNC(=O)c1ccc(-c2ccccc2Cl)o1)N1CCCC1 (centres undefined)	-2	1	-7	8	5	/
CC1=C(C(=O)Nc2ccccc2)C(c2ccc(Cl)cc2)n2c(s/c(=C/c3cccc(OCC(=O)O)c3)c2=O)=N1 (centres undefined)	26*	2	0	9	-6	5
CCN(CC)S(=O)(=O)c1cccc(-c2n[nH]c(=S)n2/N=C/c2ccc(OC(F)F)cc2)c1	51*	-12	2	-6	0	34*
COc1ccc(N2CCN(CCC(=O)c3ccc4ccccc4c3)CC2)cc1	44*	-1	1	-2	-14	28*
CCOC(=O)c1ccc(NC(=O)CSCCC(=O)O)cc1	3	4	-2	-5	-1	/
Nc1ccccc1SC(CC(=O)c1ccccc1)c1ccc([N+](=O)[O-])cc1 (centres undefined)	83*	-1	/	0	/	61*
COC(=O)C1CN(Cc2ccccc2)CCS(=O)(=O)N1Cc1ccc(Cl)cc1 (centres undefined)	-1	1	/	/	/	/
O=C(CSc1nccn(-c2cccc(F)c2)c1=O)Nc1ccc(Cl)cc1F	75*	-3	-1	10	-6	69*
Cc1nnc(Sc2cc(NCCO)c([N+](=O)[O-])c3nonc23)s1	85*	12	/	0	/	89*
c1ccc2c(c1)Nc1cc3ccccc3cc1S2	-2	11	2	-7	10	/
CCn1c(=S)sc2c(=O)n(CC(=O)Nc3ccc(OC)c(Cl)c3)c(C)nc21	0	5	-2	-6	4	/
CC(C)(C)NC(=O)CCN1CCOCC1	1	4	4	-3	0	/
O=C(O)CNC(=O)CC1S/C(=N/N=C/c2ccccc2O)NC1=O (centres undefined)	3	-4	-1	7	2	/
COc1ccc(CCNC(=O)CSc2ccccc2)cc1OC	0	7	1	-1	0	/
S=c1[nH]nc(-c2cc(-c3ccccc3)n[nH]2)n1/N=C/c1cccs1	28*	-9	7	0	6	31*
Cc1ccc(-n2c(N)c(C(=O)N3CCCCC3)sc2=S)cc1	5	2	-3	-20	4	/
CS(=O)(=O)c1cccc(-c2nnc(NC(=O)c3ccc4ncsc4c3)o2)c1	0	9	-3	-4	1	/
Cc1c(Cl)c(C(F)F)nn1CC(=O)NC1C(=O)N2C(C(=O)O)=C(CSc3nnnn3C)CSC12 (centres undefined)	35*	-3	/	1	/	20
O=C(C1CCN(C2CC(=O)N(c3cccc(Cl)c3)C2=O)CC1)N1CCCCCC1 (centres undefined)	29*	-4	-6	-5	-3	4
C=C1C(=O)C23C(O)C1CCC2C12COC3(O)C(O)C1C(C)(C)CCC2O (centres undefined)	29*	8	/	-2	/	41*
COCCN1C(=O)Cc2c1nc(N)c1c(N)nc(N3CCN(c4ccc(F)cc4)CC3)c(C#N)c21	27*	13	-5	-11	11	15
OCCn1c(-c2ccc(F)cc2)csc1=Nc1ccccc1	42*	9	0	4	0	0
O=C(O)/C=C/C(=O)Nc1cccc2c1-c1ccccc1C2=O	67*	-3	/	0	/	17
SMILES	PRMT1 FP inh	TDP2 absorb	PAD4 FP inh	E coli Lon inh	GSTO1 counter	PRMT1 inh conf
Cc1ccc(C(=O)NC(C)C2CC3CCC2C3)c(C)c1 (centres undefined)	-1	17	2	5	3	/
Cc1ccc2cc3c(N)c(C(=O)Nc4c(C)[nH]c(=O)[nH]c4=O)sc3nc2c1	31*	0	-2	2	14	2
CCS(=O)(=O)N1CCc2nc(-c3ccccc3)sc2C1	-2	3	7	-3	-4	/
COC(=O)c1cccc(Cn2ccc3ccc(-c4ccc5ccn(C(=O)c6cccc(OC)c6)c5c4)cc32)c1	4	4	/	/	/	/
O=C(CSc1ncn[nH]1)c1cccc([N+](=O)[O-])c1	32*	7	4	-6	5	25*
FC(F)(F)c1ccccc1Cc1c(-c2ccco2)nc2ccc(Br)cn12	36*	11	/	-12	/	17
COC(=O)[C@]12C[C@H](CC(=O)NCc3cccc(C(F)(F)F)c3)C(=O)N(Cc3ccco3)C1=C[C@H](C1CCCC1)O[C@@H]2C	-8	-13	/	/	/	/
CC(=O)C1=CCC(c2ccccc2)N(Cc2ccccc2)C1 (centres undefined)	0	7	/	/	/	/
COc1ccc(NC(=O)CSc2nnnn2C2CC2)cc1S(=O)(=O)N1CCOCC1	38*	3	6	-12	/	-2
C[C@@H]1CN([C@@H](C)CO)C(=O)CCCn2nncc2CO[C@H]1CN(C)C(=O)Nc1ccccc1F	6	10	/	-10	/	/
Cc1ccc(-c2csc(N)n2)s1	76*	-25	2	-4	12	28*
Cc1[nH]n(-c2ccccc2)c(=S)c1C=Nc1cccc([N+](=O)[O-])c1	95*	8	4	6	7	98*
Brc1ccc(-c2nn3c(-c4ccco4)nnc3s2)o1	53*	-6	0	-3	-6	15
Cc1ccc(-c2cc(C(=O)N3CC(C)CC(C)C3)c3ccccc3n2)o1 (centres undefined)	64*	-15	-1	-5	8	29*
Cc1ccsc1C(=O)NNC(=O)c1ccncc1	31*	0	/	2	/	1
Nc1c(C(=O)Nc2nc3ccccc3s2)sc2nc(-c3cccs3)ccc12	/	/	3	10	9	/
COC(=O)c1cn(-c2ccc(-c3noc4c3C(=O)N(CC(=O)N3CCOCC3)CC4)cc2)nn1	2	-5	/	/	/	/
CCN1CC2=C(OC(N)=C(C#N)C2c2cccs2)/C(=C/c2cccs2)C1 (centres undefined)	6	-6	2	-23	6	/
COc1ccc(CCN2C(=O)CC(NCc3ccc4c(c3)OCO4)C2=O)cc1OC (centres undefined)	/	/	-8	-5	-1	/
CC(NC(=O)C1CC1)C(c1cccs1)N1CCN(c2ccccc2)CC1 (centres undefined)	2	0	-1	5	1	/
N#Cc1ccc(N=c2ssnc2Cl)cc1	91*	3	0	-8	3	97*
CC(C)(C)C(=O)/C=C/Nc1ccccc1O	26*	-10	-6	9	4	8
Nc1ccc(O)cc1C(=O)OCC(=O)c1ccc(C2CCCCC2)cc1	29*	7	-8	1	10	-1
CCOC(=O)C1=CC[C@@H](c2ccccc2)N(S(=O)(=O)c2ccc(C)cc2)[C@H]1C#N	27*	-3	/	-1	/	22*
O=C1N/C(=N/S(=O)(=O)Cc2ccccc2)S/C1=C/c1ccc2c(c1)OCO2	-1	13	-7	0	-15	/
CNc1ccccc(C(=O)/C=C/c2ccccc2OC)c1=O	35*	-14	-3	-12	28	39*
CC(C)NC(=O)c1sc2nc(-c3cccs3)cc(-c3cccs3)c2c1N	30*	-2	-49	/	-18	3
O=c1[nH]c2cc3c(cc2cc1CN(Cc1ccccc1)Cc1nnnn1Cc1ccco1)OCCO3	52*	-5	/	-34	/	20
CN(C)CC(=O)N[C@H]1C[C@@H]2O[C@@H](CO)CC[C@@H]2O[C@@H]1CCc1ccc(C2=CCCCC2)cc1	0	3	/	/	/	/

Screening results (PubChem)
